In ChEMBL document CHEMBL1152863, “Synthesis, HIV-RT inhibitory activity and SAR of 1-benzyl-1H-1,2,3-triazole derivatives of carbohydrates” (Eur J Med Chem, 2009) one finds inhibition, CC50 and IC50 data, which are given here for 15 compounds.

The target of data set [1] is Human immunodeficiency virus type 1 reverse transcriptase (Human immunodeficiency virus 1) (UniProt Q72547). Put plainly: Inhibition of polymerase activity of HIV1 recombinant reverse transcriptase expressed in Escherichia coli at 50 uM. The gist of the method: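 Single-concentration test: compounds at 50 on recombinant HIV-1 RT (66 kDa, E. coli-expressed from pUC12N, Sephadex G-25 fraction) polymerase activity. 50 mM Tris-HCl pH 7.8, 6 mM MgCl2, 1 mM DTT, 50 mM KCl, dTTP with [3H]dTTP, poly(rA)·oligo(dT) template-primer, 1 U enzyme; 30 min at 37 °C; TCA precipitation onto filters, incorporated 3H by scintillation counting.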

Data set [2] in a line: Cytotoxicity against african green monkey Vero cells after 72 hrs by MTT assay. Type of data set: cell-based. The conditions noted are these: chlorocebus sabaeus. The method, boiled down:
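Vero cells grown in DMEM with 5% FBS, penicillin/streptomycin, 37 °C, 5% CO2; monolayers of about 10^4 cells exposed to several compound concentrations for 72 h. MTT solution (1 mg/mL) then added to assess viability. CC50 obtained by linear regression of dose-response curves; duplicates, at least three independent experiments.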
On the technique in general: Tetrazolium assays rely on reduction of a dye to a coloured formazan, in cell work by metabolically active cells.

Data set [3] has as its target Human immunodeficiency virus type 1 reverse transcriptase (Human immunodeficiency virus 1, UniProt Q72547). The data set can be described thus: Inhibition of polymerase activity of HIV1 recombinant reverse transcriptase expressed in Escherichia coli. The method, boiled down: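 Recombinant HIV-1 RT (66 kDa) expressed in E. coli from plasmid pUC12N, partly purified by Sephadex G-25; compounds tested at different concentrations (0.01-50). Reaction: 50 mM Tris-HCl pH 7.8, 6 mM MgCl2, 1 mM DTT, 50 mM KCl, dTTP plus [3H]dTTP, poly(rA)·oligo(dT), 1 U enzyme; 37 °C, 30 min; stopped with ice-cold 5% TCA/pyrophosphate, filter-collected, 3H counted by scintillation.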

pIC50: −log10 of the molar value.

Broadly, the inhibition is the drop in the measured response relative to a control, in per cent. Broadly, the CC50 is the concentration at which the toxic effect on the cells reaches its halfway point. Regarding `Cc1c(C(=O)O[C@H]2[C@@H]3OC(C)(C)O[C@@H]3CO[C@]23COC(C)(C)O3)nnn1Cc1ccccc1`, in data set [1], the inhibition was 43.5%. In data set [2], this compound had a half-maximal cytotoxic concentration (CC50) at 72 h of 2750 µM.
For `Cc1c(C(=O)O[C@H]2[C@@H](O)[C@H](O)O[C@H](CO)[C@H]2O)nnn1Cc1ccccc1` the same measures were 14% and 1440 µM.
On to `Cc1c(C(=O)O[C@H]2[C@H]3OC(C)(C)O[C@H]3O[C@@H]2[C@H]2COC(C)(C)O2)nnn1Cc1ccccc1`, for which, in data set [1], the inhibition came out at 3%. Besides, it took 3530 µM to reach half-maximal cytotoxicity in data set [2] (CC50 at 72 h).
As for `Cc1c(C(=O)O[C@H]2[C@H](O)[C@@H](CO)OC(O)[C@@H]2O)nnn1Cc1ccccc1` (some centres not stated), in data set [1], the inhibition was determined as 35.9%. The compound also registered a cytotoxic concentration (CC50) at 72 h in data set [2] of 1800 µM.
Usually pIC50 stands for the negative decadic logarithm of the IC50, by convention in mol/L. With `Cc1c(C(=O)O[C@@H]2[C@H]3OC(C)(C)O[C@H]3O[C@@H]2[C@H]2COC(C)(C)O2)nnn1Cc1ccccc1`, the inhibition in data set [1] came to 64.7%. Further, it took 208 µM to reach half-maximal cytotoxicity in data set [2] (CC50 at 72 h). Also, the pIC50 in data set [3] is 5.30.
For `Cc1c(C(=O)OC[C@@]23OC[C@H]4OC(C)(C)O[C@H]4[C@@H]2OC(C)(C)O3)nnn1Cc1ccccc1`, the inhibition in data set [1] amounted to 47.9%. For the same compound, it took 3380 µM to reach half-maximal cytotoxicity in data set [2] (CC50 at 72 h).
`Cc1c(C(=O)OC[C@H]2O[C@@H](O)[C@H](O)[C@@H]2O)nnn1Cc1ccccc1`: the inhibition in data set [1] turned out to be 33.2%. The compound also yielded a CC50 at 72 h in data set [2] of 1170 µM.
Taken in the same sequence, the figures for `Cc1c(C(=O)O[C@H]2[C@H](O)[C@H](O)CO[C@]2(O)CO)nnn1Cc1ccccc1` were 45.6% and 649 µM.
Taken in the same sequence, the figures for `Cc1c(C(=O)OC[C@H]2O[C@H](O)[C@H](O)[C@H]2OCc2ccccc2)nnn1Cc1ccccc1` were 36.2% and 596 µM.
For the compound `Cc1cn([C@H]2C[C@H](N=[N+]=[N-])[C@@H](CO)O2)c(=O)[nH]c1=O` [ZIDOVUDINE], in data set [2], the midpoint of cytotoxicity, the CC50 at 72 h, lay at 126 µM.
Turning to `Cc1c(C(=O)OC[C@H]2O[C@H](O)[C@H](O)[C@@H](O)[C@H]2O)nnn1Cc1ccccc1`, the inhibition in data set [1] turned out to be 45.6%. In data set [2], the CC50 at 72 h is 25600 µM.
For `Cc1c(C(=O)OC[C@H]2O[C@@H]3OC(C)(C)O[C@@H]3[C@H]3OC(C)(C)O[C@H]32)nnn1Cc1ccccc1` the same measures were 28.8% and 123 µM.
Turning to `Cc1c(C(=O)OC[C@H]2O[C@@H]3OC(C)(C)O[C@@H]3[C@H]2OCc2ccccc2)nnn1Cc1ccccc1`, the inhibition in data set [1] is 65.4%. In addition, the half-maximal cytotoxic concentration (CC50) at 72 h in data set [2] was found to be 724 µM. Also, in data set [3], the pIC50 was 5.70.
For `CO[C@@H]1O[C@H](COC(=O)c2nnn(Cc3ccccc3)c2C)[C@H]2OC(C)(C)O[C@@H]12`, in data set [1], the inhibition came to 63.6%. Further, it took 837 µM to reach half-maximal cytotoxicity in data set [2] (CC50 at 72 h). For the same compound, the negative logarithm of the IC50 (pIC50) in data set [3] was 5.66.
Turning to `Cc1c(C(=O)OC[C@@]2(O)OC[C@@H](O)[C@@H](O)[C@@H]2O)nnn1Cc1ccccc1`, the inhibition in data set [1] is 35.8%. The compound also displayed a half-maximal cytotoxic concentration (CC50) at 72 h in data set [2] of 800 µM.
